Among the data in ChEMBL document CHEMBL1129580, “Endogenous natriuretic factors. 5. Synthesis and biological activity of a natriuretic metabolite of diltiazem and its derivatives” (1996) are Natriuretic activity, Kaliuretic activity and Diuretic activity values, retold here.

For assay [1], the system named is Rattus norvegicus. Kind of assay: Natriuretic effect was evaluated in the conscious female rat by natriuretic assay involving metabolic caging at dose 50 mg/kg. Format: functional. The method in brief: (§1)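 Rats housed singly in metabolic cages 1-2 days beforehand and acclimated to oral gavage with 3 mL/kg tap water; food and water withdrawn 2 h pre-test. Oral saline volume load, 25 mL/kg, then compound by gavage as 1% CMC suspension (1 mL/kg); 1% CMC vehicle control. Six rats per group. 5 h urine collected; volume, Na+, K+ measured. Outliers >2 SD removed; ANOVA, Scheffe F test.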

The subject of assay [2] is Rattus norvegicus. In words: Kaliuretic effect was evaluated in the conscious female rat by natriuretic assay involving metabolic caging at dose 50 mg/kg. The format is functional. In short, it runs like this: as §1
The test system of assay [3] is Rattus norvegicus. Kind of assay: Diuretic effect was evaluated in the conscious female rat by natriuretic assay involving metabolic caging at dose 30 mg/kg. Format: functional, Urine. In short, it runs like this: as §1
The test system of assay [4] is Rattus norvegicus. In words: Diuretic effect was evaluated in the conscious female rat by natriuretic assay involving metabolic caging at dose 50 mg/kg. Format: functional, Urine. In short, it runs like this:
as §1

Assay [5] has as its system Rattus norvegicus. In words: Diuretic effect was evaluated in the conscious female rat by natriuretic assay involving metabolic caging at dose 10 mg/kg. The format is functional, Urine. The method in brief: as §1
Assay [6] relates to Rattus norvegicus. Kind of assay: Natriuretic effect was evaluated in the conscious female rat by natriuretic assay involving metabolic caging at dose 10 mg/kg. The format is functional. The method in brief: as §1
Assay [7] has as its system Rattus norvegicus. In words: Natriuretic effect was evaluated in the conscious female rat by natriuretic assay involving metabolic caging at dose 30 mg/kg. The format is functional. In short, it runs like this: as §1
Assay [8] concerns Rattus norvegicus. Kind of assay: Kaliuretic effect was evaluated in the conscious female rat by natriuretic assay involving metabolic caging at dose 10 mg/kg. Format: functional. In short, it runs like this:
as §1

In assay [9] the test system is Rattus norvegicus. In words: Kaliuretic effect was evaluated in the conscious female rat by natriuretic assay involving metabolic caging at dose 30 mg/kg. Format: functional. In short, it runs like this: as §1
Assay [10] deals with Rattus norvegicus. Kind of assay: Kaliuretic effect was evaluated in the conscious female rat by natriuretic assay involving metabolic caging at dose 20 mg/kg. Format: functional. The method in brief:
as §1

In assay [11] the test system is Rattus norvegicus. In words: Natriuretic effect was evaluated in the conscious female rat by natriuretic assay involving metabolic caging at dose 20 mg/kg. Format: functional. In short, it runs like this: as §1
For assay [12], the system named is Rattus norvegicus. Kind of assay: Diuretic effect was evaluated in the conscious female rat by natriuretic assay involving metabolic caging at dose 20 mg/kg. The format is functional, Urine. In short, it runs like this: as §1
For assay [13], the system named is Rattus norvegicus. In words: Natriuretic effect was evaluated in the conscious female rat by natriuretic assay involving metabolic caging at dose 5 mg/kg. The format is functional. The method in brief:
as §1

Assay [14] deals with Rattus norvegicus. Kind of assay: Diuretic effect was evaluated in the conscious female rat by natriuretic assay involving metabolic caging at dose 5 mg/kg. Format: functional, Urine. The method in brief: as §1
For assay [15], the system named is Rattus norvegicus. In words: Kaliuretic effect was evaluated in the conscious female rat by natriuretic assay involving metabolic caging at dose 5 mg/kg. Format: functional. In short, it runs like this: as §1

Consider `COc1ccc([C@@H]2Sc3ccccc3N(CCO)C[C@@H]2O)cc1`, for which the Natriuretic activity was less than 1.65 µM/g in the assay with Rattus norvegicus [1], less than 2 µM/g in the assay on Rattus norvegicus [6] and less than 1.6 µM/g with Rattus norvegicus [7]. For the same compound, the Kaliuretic activity is 0.97 µM/g in the assay with Rattus norvegicus [2], less than 1 µM/g in the assay on Rattus norvegicus [8] and less than 0.9 µM/g with Rattus norvegicus [9]. The Diuretic activity in the assay with Rattus norvegicus [3] was determined as 1.75 mL/g; in the assay with Rattus norvegicus [4], 1.6 mL/g; with Rattus norvegicus [5] it was 1.7 mL/g.
`COc1ccc([C@@H]2Sc3ccccc3N(CC(=O)O)C(=O)[C@@H]2OC(C)=O)cc1`: the Kaliuretic activity in the assay on Rattus norvegicus [10] is less than 1.08 µM/g; with Rattus norvegicus [2], 1.25 µM/g; in the assay with Rattus norvegicus [8], less than 0.9 µM/g; with Rattus norvegicus [9] it was 1.2 µM/g. For the same compound, the Natriuretic activity with Rattus norvegicus [11] was less than 1.55 µM/g; in the assay with Rattus norvegicus [1] it was 1.7 µM/g; with Rattus norvegicus [6] it was less than 2 µM/g; in the assay on Rattus norvegicus [7], less than 2.1 µM/g. Further, the Diuretic activity was determined as 2.25 mL/g in the assay on Rattus norvegicus [3], 2.1 mL/g in the assay with Rattus norvegicus [4], 1.92 mL/g in the assay with Rattus norvegicus [5] and 1.75 mL/g in the assay on Rattus norvegicus [12].
On to `COc1ccc([C@@H]2Sc3ccccc3N(CCO)C(=O)[C@@H]2O)cc1`, for which the Kaliuretic activity with Rattus norvegicus [10] is less than 1.05 µM/g; in the assay on Rattus norvegicus [2] it was less than 0.8 µM/g; in the assay with Rattus norvegicus [15], 1 µM/g; in the assay on Rattus norvegicus [8] it was 1.1 µM/g. The Natriuretic activity with Rattus norvegicus [11] was less than 1.9 µM/g; with Rattus norvegicus [1], less than 0.9 µM/g; with Rattus norvegicus [13], less than 1.6 µM/g; in the assay on Rattus norvegicus [6], less than 2.5 µM/g. In addition, the Diuretic activity was 1.6 mL/g in the assay with Rattus norvegicus [4], 2.1 mL/g with Rattus norvegicus [5], 1.7 mL/g with Rattus norvegicus [14] and 1.8 mL/g in the assay with Rattus norvegicus [12].
Take `COc1ccc([C@@H]2Sc3ccccc3N(CC(=O)O)C(=O)[C@@H]2O)cc1`: the Kaliuretic activity came to 1.15 µM/g in the assay on Rattus norvegicus [10], 1.23 µM/g with Rattus norvegicus [2], 1.1 µM/g in the assay on Rattus norvegicus [8] and 1.07 µM/g with Rattus norvegicus [9]. In addition, the Natriuretic activity in the assay on Rattus norvegicus [11] was less than 1.6 µM/g; with Rattus norvegicus [1], less than 1.95 µM/g; with Rattus norvegicus [6], less than 2 µM/g; in the assay on Rattus norvegicus [7] it was less than 2.1 µM/g. In addition, the Diuretic activity with Rattus norvegicus [3] came to 2.1 mL/g; with Rattus norvegicus [4], 1.85 mL/g; in the assay with Rattus norvegicus [5] it was 2 mL/g; in the assay on Rattus norvegicus [12], 1.7 mL/g.
For the compound `CCOC(=O)CN1C(=O)[C@H](O)[C@H](c2ccc(OC)cc2)Sc2ccccc21`, the figures for the Natriuretic activity in the assay on Rattus norvegicus [1], in the assay on Rattus norvegicus [6] and with Rattus norvegicus [7] were less than 1.25 µM/g, less than 2 µM/g and less than 1.6 µM/g, respectively. For the same compound, the Kaliuretic activity with Rattus norvegicus [2] was 1 µM/g; in the assay on Rattus norvegicus [8] it was less than 1.1 µM/g; in the assay on Rattus norvegicus [9], less than 0.75 µM/g. For the same compound, the Diuretic activity in the assay with Rattus norvegicus [3] turned out to be 1.5 mL/g; in the assay with Rattus norvegicus [4], 1.3 mL/g; in the assay on Rattus norvegicus [5], 1.7 mL/g.
As to `COc1ccc([C@@H]2Sc3ccccc3N(CCO)C(=O)[C@@H]2OC(C)=O)cc1`, the figures for the Kaliuretic activity with Rattus norvegicus [10] and in the assay with Rattus norvegicus [8] were less than 0.67 µM/g and 0.7 µM/g, respectively. For the same compound, the Natriuretic activity is less than 1.35 µM/g in the assay on Rattus norvegicus [11] and less than 1.25 µM/g in the assay on Rattus norvegicus [6]. Moreover, the Diuretic activity with Rattus norvegicus [5] was 1.3 mL/g; in the assay on Rattus norvegicus [12] it was 1.28 mL/g.
In the case of `COc1ccc([C@@H]2Sc3ccccc3N(CCOC(C)=O)C(=O)[C@@H]2OC(C)=O)cc1`, the Natriuretic activity in the assay with Rattus norvegicus [1] was less than 1.55 µM/g; in the assay with Rattus norvegicus [6], less than 1.35 µM/g. Moreover, the Kaliuretic activity with Rattus norvegicus [2] is less than 0.7 µM/g; with Rattus norvegicus [8], less than 0.95 µM/g. The Diuretic activity in the assay on Rattus norvegicus [4] and with Rattus norvegicus [5] was 1.3 mL/g each time.
Regarding `COc1ccc([C@@H]2Sc3ccccc3N(CCN(C)C)C(=O)[C@@H]2OC(C)=O)cc1` [DILTIAZEM], the figures for the Kaliuretic activity with Rattus norvegicus [10] and in the assay with Rattus norvegicus [8] were 0.7 µM/g and less than 0.8 µM/g, respectively. Also, the Natriuretic activity was less than 1.6 µM/g with Rattus norvegicus [11] and less than 1.4 µM/g in the assay with Rattus norvegicus [6]. The values for the Diuretic activity with Rattus norvegicus [5] and with Rattus norvegicus [12] were 1.6 mL/g and 1.8 mL/g, respectively.
`NS(=O)(=O)c1cc(C(=O)O)c(NCc2ccco2)cc1Cl` [FUROSEMIDE]: the Kaliuretic activity was less than 1.1 µM/g in the assay on Rattus norvegicus [10] and less than 1.6 µM/g in the assay on Rattus norvegicus [9]. For the same compound, the figures for the Natriuretic activity in the assay with Rattus norvegicus [11] and with Rattus norvegicus [7] were less than 1.1 µM/g and less than 2.5 µM/g, respectively. For the same compound, the Diuretic activity with Rattus norvegicus [3] is 2.6 mL/g; in the assay with Rattus norvegicus [12], 1.3 mL/g.
